Results as given in ChEMBL document CHEMBL2021918, “Discovery of S-444823, a potent CB1/CB2 dual agonist as an antipruritic agent” (Bioorg Med Chem Lett, 2012).
Activity calls are given as the source filed them. The calls are words filed in the database; no cut-off is given here.

How the values were obtained:
Cannabinoid receptor 1 [1] = biological target: T1, Cannabinoid receptor 1 (Homo sapiens, UniProt P21554); test: Agonist activity at human CB1 receptor expressed in CHO cells assessed as inhibition of forskolin-induced cAMP levels after 20 mins; type: functional, cell-based
Cannabinoid receptor 2 [2] = biological target: T2, Cannabinoid receptor 2 (Homo sapiens, UniProt P34972); test: Agonist activity at human CB2 receptor expressed in CHO cells assessed as inhibition of forskolin-induced cAMP levels after 20 mins; type: functional, cell-based
Procedure, shortened: (§1)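 hCB2-expressing CHO cells in 24-well plates, exposed to compounds 20 min at 37 °C in Hanks'/20 mM HEPES buffer with 0.1 mM IBMX, 0.2 mM Ro20-1724, 0.1% BSA; forskolin 4 µM then added for 45 min at 37 °C; cellular cAMP quantified by kit.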

Cannabinoid receptor 2 [3] = biological target: T2, Cannabinoid receptor 2; test: Displacement of [3H]CP55940 from human CB2 receptor membrane fractions
Procedure, shortened: (§2)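 Membranes from confluent recombinant hCB1 or hCB2 cells: sonicated on ice in 20 mM Tris–HCl pH 7.4, 2 mM EDTA, 0.25 M sucrose with protease inhibitor; spun 3000 rpm 10 min, then supernatant 100,000 g 60 min at 4 °C; pellets stored at −80 °C. Radioligand [3H]-CP55940; its Kd per membrane set by Scatchard analysis.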

Cannabinoid receptor 1 [4] = biological target: T1, Cannabinoid receptor 1; test: Displacement of [3H]CP55940 from human CB1 receptor membrane fractions; procedure, shortened: as §2
Mus musculus [5] = species on record: Mus musculus; test: Antipruritic activity against Crj:CD-1 ICR mouse assessed as inhibition of Compound 48/80-induced scratching behaviour at 1 % compound painted on shaven back 15 mins before challenge measured for 30 mins relative to control; type: functional
Mus musculus [6] = test: Toxicity in mouse assessed as sedation at 0.1 to 1 mg/kg, iv measured at 15 mins post compound administration; type: organism-based; set-up: dose 0.1-1 mg/kg, route intravenous; details: in vivo, 0.25 h
Procedure, shortened: (§3)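 ICR mice, n = 3 per dose, given compound iv in tail vein at 0.1 and 1.0 mg/kg, dissolved in MDAA and PEG solution. Behaviour observed 15 min post-dose and scored: 5 tonic convulsion, 4 catalepsy, 3 prone position/sedation, 2 crawling, 1 decreased locomotion, 0 normal.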

Mus musculus [7] = test: Toxicity in mouse assessed as catalepsy at 0.1 to 1 mg/kg, iv measured at 15 mins post compound administration; type: organism-based; set-up: dose 0.1-1 mg/kg, route intravenous; details: in vivo, 0.25 h; procedure, shortened: as §3
Cannabinoid receptor 1 [8] = biological target: T1, Cannabinoid receptor 1; test: Partial agonist activity at human CB1 receptor expressed in CHO cells assessed as inhibition of forskolin-induced cAMP levels after 20 mins; type: functional, cell-based
Cannabinoid receptor 2 [9] = biological target: T2, Cannabinoid receptor 2; test: Partial agonist activity at human CB2 receptor expressed in CHO cells assessed as inhibition of forskolin-induced cAMP levels after 20 mins; type: functional, cell-based; procedure, shortened: as §1

T2 sequence (P34972 whole entry): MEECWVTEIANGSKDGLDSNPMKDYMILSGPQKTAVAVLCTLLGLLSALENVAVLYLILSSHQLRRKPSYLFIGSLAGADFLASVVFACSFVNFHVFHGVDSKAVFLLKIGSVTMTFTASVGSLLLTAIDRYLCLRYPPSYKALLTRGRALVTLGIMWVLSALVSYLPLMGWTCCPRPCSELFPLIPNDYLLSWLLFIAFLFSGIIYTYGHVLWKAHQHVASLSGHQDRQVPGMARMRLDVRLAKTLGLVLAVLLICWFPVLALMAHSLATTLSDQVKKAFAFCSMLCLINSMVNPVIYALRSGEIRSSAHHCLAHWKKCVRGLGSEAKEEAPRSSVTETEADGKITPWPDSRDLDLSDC
T1 sequence (P21554 whole entry): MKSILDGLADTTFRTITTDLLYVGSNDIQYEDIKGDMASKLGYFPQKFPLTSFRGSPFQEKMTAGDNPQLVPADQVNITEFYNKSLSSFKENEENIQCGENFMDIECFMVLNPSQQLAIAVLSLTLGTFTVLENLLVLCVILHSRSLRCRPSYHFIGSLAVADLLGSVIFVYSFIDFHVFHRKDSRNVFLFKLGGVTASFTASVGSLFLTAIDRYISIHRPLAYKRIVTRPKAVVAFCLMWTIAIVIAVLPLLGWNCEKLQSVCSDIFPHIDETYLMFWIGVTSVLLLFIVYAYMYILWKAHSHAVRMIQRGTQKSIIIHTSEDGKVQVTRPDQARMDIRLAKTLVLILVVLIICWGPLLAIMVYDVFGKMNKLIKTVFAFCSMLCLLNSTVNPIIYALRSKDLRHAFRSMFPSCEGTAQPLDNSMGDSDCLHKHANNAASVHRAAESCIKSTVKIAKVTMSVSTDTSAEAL

O=C(O)Cc1cccc(NC(=O)c2cc3c(n(CC4CCCCC4)c2=O)CCCCCC3)c1
IC50 (Cannabinoid receptor 1 [1]): 997 nM | IC50 (Cannabinoid receptor 2 [2]): 180 nM | Ki (Cannabinoid receptor 2 [3]): 120 nM | Ki (Cannabinoid receptor 1 [4]): 2880 nM

O=C(N[C@@H](Cc1ccccc1)C(=O)O)c1cc2c(n(CC3CCCCC3)c1=O)CCCCCC2
IC50 (Cannabinoid receptor 1 [1]): 297 nM | IC50 (Cannabinoid receptor 2 [2]): 126 nM | Ki (Cannabinoid receptor 2 [3]): 33 nM | Ki (Cannabinoid receptor 1 [4]): 738 nM

O=C(O)c1ccccc1NC(=O)c1cc2c(n(CC3CCCCC3)c1=O)CCCCCC2
IC50 (Cannabinoid receptor 1 [1]): 657 nM | IC50 (Cannabinoid receptor 2 [2]): 167 nM | Ki (Cannabinoid receptor 2 [3]): 181 nM | Ki (Cannabinoid receptor 1 [4]): 2530 nM

O=C(O)Cc1ccccc1NC(=O)c1cc2c(n(CC3CCCCC3)c1=O)CCCCCC2
Ki (Cannabinoid receptor 2 [3]): 46 nM | Ki (Cannabinoid receptor 1 [4]): 548 nM

O=C(O)Cc1csc(NC(=O)c2cc3c(n(CC4CCCCC4)c2=O)CCCCCC3)n1
inhibition (INH) (Mus musculus [5]): 109% | Activity (Mus musculus [6]): Non-toxic | Activity (Mus musculus [7]): Non-toxic

O=C(O)Cc1cnc(NC(=O)c2cc3c(n(CC4CCCCC4)c2=O)CCCCCC3)s1
IC50 (Cannabinoid receptor 1 [1]): 23 nM | Activity (Cannabinoid receptor 1 [8]): Active | Activity (Cannabinoid receptor 2 [9]): Active | IC50 (Cannabinoid receptor 2 [2]): 3.5 nM | Ki (Cannabinoid receptor 2 [3]): 4.6 nM | Ki (Cannabinoid receptor 1 [4]): 235 nM

O=C(N[C@H](C(=O)O)C1CCCCC1)c1cc2c(n(CC3CCCCC3)c1=O)CCCCCC2
IC50 (Cannabinoid receptor 1 [1]): > 2000 nM | IC50 (Cannabinoid receptor 2 [2]): 51 nM | Ki (Cannabinoid receptor 2 [3]): 111 nM | Ki (Cannabinoid receptor 1 [4]): 3060 nM

CC(C)(NC(=O)c1cc2c(n(CC3CCCCC3)c1=O)CCCCCC2)C(=O)O
Ki (Cannabinoid receptor 2 [3]): 349 nM | Ki (Cannabinoid receptor 1 [4]): 1350 nM

O=C(O)CCc1csc(NC(=O)c2cc3c(n(CC4CCCCC4)c2=O)CCCCCC3)n1
Activity (Mus musculus [6]): Non-toxic | Activity (Mus musculus [7]): Non-toxic

O=C(O)c1cnc(NC(=O)c2cc3c(n(CC4CCCCC4)c2=O)CCCCCC3)s1
IC50 (Cannabinoid receptor 1 [1]): > 2000 nM | IC50 (Cannabinoid receptor 2 [2]): 800 nM | Ki (Cannabinoid receptor 2 [3]): 885 nM | Ki (Cannabinoid receptor 1 [4]): > 5000 nM

O=C(O)c1ccc(CNC(=O)c2cc3c(n(CC4CCCCC4)c2=O)CCCCCC3)cc1
Ki (Cannabinoid receptor 2 [3]): 923 nM

CC(C)[C@H](NC(=O)c1cc2c(n(CC3CCCCC3)c1=O)CCCCCC2)C(=O)O
Ki (Cannabinoid receptor 2 [3]): 116 nM | Ki (Cannabinoid receptor 1 [4]): 1880 nM

O=C(O)Cc1ccc(NC(=O)c2cc3c(n(CC4CCCCC4)c2=O)CCCCCC3)cc1
IC50 (Cannabinoid receptor 1 [1]): > 2000 nM | IC50 (Cannabinoid receptor 2 [2]): 96 nM | Ki (Cannabinoid receptor 2 [3]): 74 nM | Ki (Cannabinoid receptor 1 [4]): 3990 nM

O=C(O)c1cccc(NC(=O)c2cc3c(n(CC4CCCCC4)c2=O)CCCCCC3)c1
IC50 (Cannabinoid receptor 1 [1]): 611 nM | IC50 (Cannabinoid receptor 2 [2]): 268 nM | Ki (Cannabinoid receptor 2 [3]): 614 nM | Ki (Cannabinoid receptor 1 [4]): 1560 nM

O=C(O)c1csc(NC(=O)c2cc3c(n(CC4CCCCC4)c2=O)CCCCCC3)n1
IC50 (Cannabinoid receptor 1 [1]): > 2000 nM | Ki (Cannabinoid receptor 2 [3]): > 5000 nM | Ki (Cannabinoid receptor 1 [4]): > 5000 nM

O=C(N[C@@H](C(=O)O)c1ccccc1)c1cc2c(n(CC3CCCCC3)c1=O)CCCCCC2
IC50 (Cannabinoid receptor 1 [1]): > 2000 nM | Activity (Cannabinoid receptor 1 [8]): Active | Activity (Cannabinoid receptor 2 [9]): Active | IC50 (Cannabinoid receptor 2 [2]): 4.4 nM | Ki (Cannabinoid receptor 2 [3]): 3 nM | Ki (Cannabinoid receptor 1 [4]): 69 nM

O=C(O)c1ccc(NC(=O)c2cc3c(n(CC4CCCCC4)c2=O)CCCCCC3)cc1
IC50 (Cannabinoid receptor 1 [1]): 291 nM | IC50 (Cannabinoid receptor 2 [2]): 38 nM | Ki (Cannabinoid receptor 2 [3]): 107 nM | Ki (Cannabinoid receptor 1 [4]): 370 nM

O=C(N[C@H](C(=O)O)c1ccccc1)c1cc2c(n(CC3CCCCC3)c1=O)CCCCCC2
IC50 (Cannabinoid receptor 1 [1]): > 2000 nM | Activity (Cannabinoid receptor 1 [8]): Active | Activity (Cannabinoid receptor 2 [9]): Active | Ki (Cannabinoid receptor 2 [3]): 1.2 nM
